From ChEMBL document CHEMBL1909618, “Non-steroidal dissociated glucocorticoid agonists: indoles as A-ring mimetics and function-regulating pharmacophores” (Bioorg Med Chem Lett, 2011)

How the values were obtained:
[1] = target: T1, Glucocorticoid receptor (Homo sapiens) (UniProt P04150); experiment: Agonist activity at glucocorticoid receptor in HFF assessed as inhibition of IL1-induced IL-6 production after 18 to 24 hrs relative to Dexamethasone; type: functional
T1 sequence (whole entry): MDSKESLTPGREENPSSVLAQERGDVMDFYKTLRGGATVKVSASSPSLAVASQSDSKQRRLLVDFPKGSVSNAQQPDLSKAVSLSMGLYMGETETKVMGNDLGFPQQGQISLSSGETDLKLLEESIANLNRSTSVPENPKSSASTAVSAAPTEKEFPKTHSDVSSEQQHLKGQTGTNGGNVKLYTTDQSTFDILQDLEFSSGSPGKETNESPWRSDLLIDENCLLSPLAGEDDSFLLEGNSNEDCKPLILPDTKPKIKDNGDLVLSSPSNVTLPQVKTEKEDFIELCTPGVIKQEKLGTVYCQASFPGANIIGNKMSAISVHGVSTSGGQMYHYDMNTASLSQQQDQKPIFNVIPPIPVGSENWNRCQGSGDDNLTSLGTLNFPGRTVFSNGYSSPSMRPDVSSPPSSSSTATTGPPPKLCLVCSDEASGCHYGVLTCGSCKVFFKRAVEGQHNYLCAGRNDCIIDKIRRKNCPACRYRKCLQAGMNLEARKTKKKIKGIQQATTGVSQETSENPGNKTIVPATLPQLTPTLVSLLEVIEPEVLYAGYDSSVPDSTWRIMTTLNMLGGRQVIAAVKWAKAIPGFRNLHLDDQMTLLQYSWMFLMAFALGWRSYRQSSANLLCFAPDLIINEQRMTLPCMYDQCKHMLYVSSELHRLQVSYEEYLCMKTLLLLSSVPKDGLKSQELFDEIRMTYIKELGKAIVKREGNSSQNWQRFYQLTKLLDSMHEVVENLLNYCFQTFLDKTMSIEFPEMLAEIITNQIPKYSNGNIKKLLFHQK
Method in brief: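 Human foreskin fibroblasts stimulated with IL-1 (1 ng/mL) in the presence of test compound, incubated at 37 °C for 18–24 h. IL-6 in the culture medium was quantified by electrochemiluminescence, DELFIA or ELISA. IC50 and % maximal efficacy were reported.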

Glucocorticoid receptor [2] = target: T2, Glucocorticoid receptor (Homo sapiens, UniProt P04150); experiment: Transactivation activity of glucocorticoid receptor in HFF assessed as induction of aromatase activity by measuring beta-estradiol activity after 18 to 24 hrs by ELISA
T2 sequence (P04150 whole entry): T1 sequence (whole entry)

[3] = target: T1, Glucocorticoid receptor (Homo sapiens); experiment: Transactivation activity of glucocorticoid receptor in HFF assessed as induction of aromatase activity by measuring beta-estradiol activity after 18 to 24 hrs by ELISA relative to Dexamethasone
Homo sapiens [4] = species on record: Homo sapiens; experiment: Selectivity ratio of IC50 for human recombinant glucocorticoid receptor to IC50 for human recombinant progesterone receptor
Homo sapiens [5] = species on record: Homo sapiens; experiment: Selectivity ratio of IC50 for human recombinant glucocorticoid receptor to IC50 for human recombinant mineralocorticoid receptor
Glucocorticoid receptor [6] = target: T2, Glucocorticoid receptor; experiment: Displacement of tetramethylrhodamine-labeled Dexamethasone from human recombinant glucocorticoid receptor expressed in baculovirus infected insect cells by fluorescence polarization assay
Progesterone receptor = target: T3, Progesterone receptor (Homo sapiens, UniProt P06401); experiment: Displacement of tetramethylrhodamine-labeled RU-486 from human recombinant progesterone receptor expressed in baculovirus infected insect cells by fluorescence polarization assay
T3 sequence (P06401 whole entry): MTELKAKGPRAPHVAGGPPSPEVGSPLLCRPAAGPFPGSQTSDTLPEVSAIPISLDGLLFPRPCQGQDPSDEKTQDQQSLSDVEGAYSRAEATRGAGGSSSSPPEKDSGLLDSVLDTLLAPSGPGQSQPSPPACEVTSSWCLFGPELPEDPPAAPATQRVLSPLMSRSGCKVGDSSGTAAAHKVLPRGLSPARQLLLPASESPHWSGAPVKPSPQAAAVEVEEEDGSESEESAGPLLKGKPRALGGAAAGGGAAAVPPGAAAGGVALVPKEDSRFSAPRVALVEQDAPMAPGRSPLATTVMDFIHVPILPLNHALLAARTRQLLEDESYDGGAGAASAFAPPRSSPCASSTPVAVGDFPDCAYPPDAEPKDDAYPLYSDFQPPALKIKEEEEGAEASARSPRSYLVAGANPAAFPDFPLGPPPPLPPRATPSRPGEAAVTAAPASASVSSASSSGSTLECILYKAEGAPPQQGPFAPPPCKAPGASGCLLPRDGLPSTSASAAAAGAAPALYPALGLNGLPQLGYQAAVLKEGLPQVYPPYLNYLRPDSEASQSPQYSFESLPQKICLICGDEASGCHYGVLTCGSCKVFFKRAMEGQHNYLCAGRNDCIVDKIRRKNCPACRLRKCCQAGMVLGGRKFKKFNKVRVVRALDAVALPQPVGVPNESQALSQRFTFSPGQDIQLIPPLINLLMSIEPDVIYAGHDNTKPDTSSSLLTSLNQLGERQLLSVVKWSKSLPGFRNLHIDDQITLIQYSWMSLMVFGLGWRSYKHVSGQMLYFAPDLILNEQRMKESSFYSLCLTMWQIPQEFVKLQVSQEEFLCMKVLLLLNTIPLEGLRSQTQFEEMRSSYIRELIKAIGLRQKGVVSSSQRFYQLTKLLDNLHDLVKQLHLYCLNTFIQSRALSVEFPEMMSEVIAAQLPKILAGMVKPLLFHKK
Method in brief: (§1)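 Fluorescence polarization competition assays with recombinant human receptors in lysates of baculovirus-infected insect cells. Reactions contained 1% DMSO and ran 1 h at room temperature.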

[7] = target: T4, Mineralocorticoid receptor (Homo sapiens, UniProt P08235); experiment: Displacement of tetramethylrhodamine-labeled Dexamethasone from human recombinant mineralocorticoid receptor expressed in baculovirus infected insect cells by fluorescence polarization assay; method in brief: as §1
T4 sequence (P08235 whole entry): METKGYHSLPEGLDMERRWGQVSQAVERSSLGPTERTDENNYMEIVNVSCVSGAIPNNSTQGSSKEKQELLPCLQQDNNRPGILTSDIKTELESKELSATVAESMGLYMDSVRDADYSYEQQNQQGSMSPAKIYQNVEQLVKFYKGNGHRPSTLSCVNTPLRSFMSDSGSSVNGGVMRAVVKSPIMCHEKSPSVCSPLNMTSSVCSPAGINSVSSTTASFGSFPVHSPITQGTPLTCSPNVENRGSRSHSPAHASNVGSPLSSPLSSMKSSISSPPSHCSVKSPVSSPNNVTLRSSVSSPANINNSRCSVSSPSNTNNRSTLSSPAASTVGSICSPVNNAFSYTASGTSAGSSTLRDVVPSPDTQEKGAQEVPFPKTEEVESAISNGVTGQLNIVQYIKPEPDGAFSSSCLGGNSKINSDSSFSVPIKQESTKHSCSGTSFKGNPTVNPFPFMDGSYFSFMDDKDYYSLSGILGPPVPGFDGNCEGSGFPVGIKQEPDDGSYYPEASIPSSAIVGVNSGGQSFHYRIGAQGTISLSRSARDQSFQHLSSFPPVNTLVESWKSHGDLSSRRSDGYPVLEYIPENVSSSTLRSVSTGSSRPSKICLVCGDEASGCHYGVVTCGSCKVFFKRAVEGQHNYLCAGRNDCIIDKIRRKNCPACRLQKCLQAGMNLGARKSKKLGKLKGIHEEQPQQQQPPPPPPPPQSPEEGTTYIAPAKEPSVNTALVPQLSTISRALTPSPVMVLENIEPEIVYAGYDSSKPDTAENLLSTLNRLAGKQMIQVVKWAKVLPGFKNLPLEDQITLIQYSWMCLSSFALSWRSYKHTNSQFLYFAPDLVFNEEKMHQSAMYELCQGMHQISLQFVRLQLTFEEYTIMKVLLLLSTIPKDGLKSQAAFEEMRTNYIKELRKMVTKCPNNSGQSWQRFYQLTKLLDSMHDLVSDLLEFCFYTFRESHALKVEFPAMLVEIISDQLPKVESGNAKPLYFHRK

Glucocorticoid receptor [8] = target: T2, Glucocorticoid receptor; experiment: Agonist activity at glucocorticoid receptor in HFF assessed as inhibition of IL1-induced IL-6 production after 18 to 24 hrs; type: functional
Glucocorticoid receptor [9] = target: T2, Glucocorticoid receptor; experiment: Agonist activity at glucocorticoid receptor in human HeLa cells transfected with luciferase gene linked to MMTV promoter assessed as luciferase transactivation activity; type: functional, cell-based
[10] = target: T1, Glucocorticoid receptor (Homo sapiens); experiment: Agonist activity at glucocorticoid receptor in human HeLa cells transfected with luciferase gene linked to MMTV promoter assessed as luciferase transactivation activity relative to Dexamethasone; type: functional, cell-based
Method in brief: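 HeLa cells stably carrying an MMTV-luciferase construct were exposed to compound for 6 h at 37 °C, 5% CO2. Cells were then lysed and luminescence read with a Steady-Glo reagent. EC50 and % maximal efficacy were reported.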

Row | Compound | Efficacy [1] | EC50 (Glucocorticoid receptor [2]; read-out: EC50) | Efficacy [3] | Ratio IC50 (Homo sapiens [4]) | Ratio IC50 (Homo sapiens [5]) | IC50 (Glucocorticoid receptor [6]) | IC50 (Progesterone receptor) | IC50 [7] | IC50 (Glucocorticoid receptor [8]) | EC50 (Glucocorticoid receptor [2]) | EC50 (Glucocorticoid receptor [9]) | Efficacy [10]
1 | COc1ccc(F)cc1C(C)(C)CC(O)(Cc1cc2ccc(C#N)cc2[nH]1)C(F)(F)F (racemic) | 91% | 113 nM | 98% | 30 | 30 | 14 nM | 395 nM | 435 nM | 14 nM | – | – | –
2 | CC(C)(CC(O)(Cc1cc2ccccc2[nH]1)C(F)(F)F)c1cc(C#N)cc2c1OCC2 (racemic) | 65% | 356 nM | 55% | 50 | – | 15 nM | 710 nM | 405 nM | 104 nM | – | – | –
3 | COc1ccc(F)cc1C(C)(C)CC(O)(Cc1cc2c(C#N)cccc2[nH]1)C(F)(F)F (racemic) | 91% | 21 nM | 91% | 90 | – | 5 nM | 440 nM | 225 nM | 8 nM | – | – | –
4 | COc1ccc(F)cc1C(C)(C)CC(O)(Cc1cc2cc(C#N)ccc2[nH]1)C(F)(F)F (racemic) | 89% | 28 nM | 81% | 100 | 50 | 8 nM | 815 nM | 415 nM | 11 nM | – | – | –
5 | CCc1cccc2[nH]c(CC(O)(CC(C)(C)c3cc(F)ccc3OC)C(F)(F)F)cc12 (racemic) | 90% | – | 49% | 30 | – | 28 nM | 1000 nM | 790 nM | 88 nM | Not Active | – | –
6 | CC(C)(CC(O)(Cc1cc2ccccc2[nH]1)C(F)(F)F)c1cc(S(C)(=O)=O)cc2c1OCC2 (racemic) | 84% | – | – | > 300 | 100 | 6 nM | > 2000 nM | 610 nM | 100 nM | – | > 2000 nM | 20%
7 | COc1ccc(F)cc1C(C)(C)C[C@](O)(Cc1cc2ccccc2[nH]1)C(F)(F)F | 20% | > 2000 nM | 20% | – | – | > 2000 nM | 1200 nM | 1100 nM | > 2000 nM | – | – | –
8 | COc1ccc(F)cc1C(C)(C)C[C@@](O)(Cc1cc2cc(C#N)ccc2[nH]1)C(F)(F)F | 90% | 6 nM | 71% | – | – | 1 nM | 155 nM | 45 nM | 3 nM | – | 36 nM | 10%
9 | COc1ccc(F)cc1C(C)(C)CC(O)(Cc1cc2cc(C(F)(F)F)ccc2[nH]1)C(F)(F)F (racemic) | 77% | 640 nM | 65% | – | – | 290 nM | > 2000 nM | > 2000 nM | 191 nM | – | – | –
10 | Cc1cc2c(c(C(C)(C)CC(O)(Cc3cc4ccccc4[nH]3)C(F)(F)F)c1)OCC2 (racemic) | 95% | 16 nM | 105% | – | – | 10 nM | 145 nM | 240 nM | 7 nM | – | – | –
11 | COc1ccc(F)cc1C(C)(C)CC(O)(Cc1cc2c(C)cccc2[nH]1)C(F)(F)F (racemic) | 91% | 9 nM | 110% | – | – | 30 nM | 350 nM | 415 nM | 6 nM | – | – | –
